Laboratory results from ChEMBL document CHEMBL1154139, “Isolation of aerucyclamides C and D and structure revision of microcyclamide 7806A: heterocyclic ribosomal peptides from Microcystis aeruginosa PCC 7806 and their antiparasite evaluation” (J Nat Prod, 2008).

Experiments:
[1] = system: Trypanosoma brucei rhodesiense; assay: Antitrypanosomal activity against Trypanosoma brucei rhodesiense STIB900 by fluorescence assay; type: functional, organism-based
[2] = system: Plasmodium falciparum; assay: Antiplasmodial activity against chloroquine-resistant Plasmodium falciparum K1 assessed as [3H]hypoxanthine incorporation after 48 hrs by beta-plate liquid scintillation counting; type: functional, organism-based
Procedure, shortened: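 K1 strain (chloroquine- and pyrimethamine-resistant) in infected human red blood cells, RPMI 1640 with 5% Albumax, exposed to serial dilutions for 48 h at 37 °C under reduced oxygen. 0.5 µCi [3H]-hypoxanthine then added for a further 24 h. Cells harvested onto glass-fiber filters and counted. CPM expressed as % of untreated controls, IC50 taken from sigmoidal curves. Run in duplicate, repeated once.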

[3] = system: L6; assay: Cytotoxicity against rat L6 cells; type: cell-based
Procedure, shortened: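 Rat skeletal myoblasts (L-6) grown in RPMI 1640 with 10% FBS and 2 mM L-glutamine, exposed to serial dilutions 90 to 0.123 µg/mL at 37 °C, 5% CO2. Alamar Blue (resazurin) read-out by fluorescence (ex 536/em 588 nm) as percent of control cultures; IC50 from sigmoidal inhibition curves.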

[4] = system: MCF7; assay: Cytotoxicity against human MCF7 cells; type: cell-based
[5] = system: Plasmodium falciparum; assay: Antiplasmodial activity against Plasmodium falciparum W2; type: functional, organism-based
[6] = system: Thamnocephalus platyurus; assay: Cytotoxicity against Thamnocephalus platyurus; type: functional
Procedure, shortened: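 Instar II-III larvae hatched from cysts, tested in multiwell plates at six concentrations from 1 to 100 µM, in triplicate. Value derived by nonlinear regression.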

Compound | IC50 [1] | IC50 [2] | IC50 [3] | IC50 [4] | IC50 [5] | LC50 [6]
CSCC[C@@H]1NC(=O)c2csc(n2)CNC(=O)[C@H]2N=C(O[C@@H]2C)[C@H](Cc2ccccc2)NC(=O)[C@@H]2CSC1=N2 [AERUCYCLAMIDE D] | 50.1 µM | 6.3 µM | > 153 µM | – | – | –
CC[C@H](C)[C@@H]1NC(=O)c2csc(n2)[C@@H]([C@@H](C)CC)NC(=O)c2csc(n2)CNC(=O)[C@H]2N=C1O[C@@H]2C [AERUCYCLAMIDE B] | 15.9 µM | 0.7 µM | 120 µM | – | – | –
Cc1oc2nc1C(=O)N[C@H](C)c1nc(cs1)C(=O)N[C@H](C(C)C)c1nc(cs1)C(=O)N[C@@H]2C [VENTURAMIDE A] | – | – | – | 13.1 µM | 8.2 µM | –
CC[C@H](C)[C@@H]1NC(=O)[C@H]2CSC(=N2)[C@@H]([C@@H](C)CC)NC(=O)c2csc(n2)CNC(=O)[C@H]2N=C1O[C@@H]2C [AERUCYCLAMIDE A] | 56.3 µM | 5 µM | > 168 µM | – | – | –
CC[C@H](C)[C@H]1NC(=O)c2coc(n2)[C@H](C(C)C)NC(=O)[C@H]2N=C(O[C@@H]2C)[C@H](C)NC(=O)c2csc1n2 [AERUCYCLAMIDE C] | 9.2 µM | 2.3 µM | 106 µM | – | – | 70.5 µM
Cc1oc2nc1C(=O)N[C@H]([C@@H](C)O)c1nc(cs1)C(=O)N[C@H](C(C)C)c1nc(cs1)C(=O)N[C@@H]2C [VENTURAMIDE B] | – | – | – | > 54 µM | 5.2 µM | –
